Experimental data from the RNAGym collection of RNA variant scans (doi:10.1126/science.aae0568).
Fewer inactive variants are shown than the library holds.

B1: tRNA (parent)
chain: GUUCCGUUGGCGUAAUGGUAACGCGUCUCCCUCCUAAGGAGAAGACUGCGGGUUCGAGUCCCGUACGGAACG

Variants of: B1
Test: yeast fitness relative to wild type (ratio to wild type); higher = fitter; tRNA-Arg(CCU), competitive growth, 37 C, YPD
How it was run: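 A pool of Saccharomyces cerevisiae strains, each with a tRNA-Arg(CCU) gene variant at the native genomic locus, was competed in YPD at 37°C for 24 hours across six parallel replicates. The variants had been chemically synthesised at a 3% per-site mutation rate over 69 sites, and gene amplicons before and after competition were read by 100-nucleotide paired-end sequencing. Darwinian fitness relative to wild type rested on changes in genotype frequencies. Genotypes required ≥ 100 starting reads, and estimates < 0.5 were set to 0.5.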

Row | Variant | yeast fitness
1 | U7C A36C C61G C66U A69U | ≤ 0.5
2 | U7C G18A U35A A43U U54C A65G | ≤ 0.5
3 | U7C C29A U32C C60A | ≤ 0.5
4 | U7C C61U A70G | 0.712
5 | U7C A14G C29U C31U C33U C49U | ≤ 0.5
6 | U7C G48A G68U A70C | 0.542
7 | U7C C46G G50A C62G U64C | 0.695
8 | U7C G41A A42C G50C C55A | ≤ 0.5
9 | U7C A20G A69C | 0.594
10 | U7C C27G A69U | 0.632
11 | U7A U8A G10C C27G C34G C55U A57G | ≤ 0.5
12 | U7C G23A G56C G68A | ≤ 0.5
13 | U7C C27G C33G G44A C61G | ≤ 0.5
14 | U7C C46A U64C | 0.545
15 | U7C C24A G67A | ≤ 0.5
16 | U7C A14C A70C | 0.594
17 | U7C A20C C34A G63C | ≤ 0.5
18 | U7C A14U A65C | ≤ 0.5
19 | U7C G17C U19C C24G G48C G51C U53C A57U C66U | 0.575
20 | U7C C29G G67C | 0.651
21 | U7C G25A G41A A42C G50C A70G | 0.569
22 | U7C C66U | 0.921
23 | U7C C29G G44C | 0.567
24 | U7C A15G G18C C49U | ≤ 0.5

Row | Variant | yeast fitness
25 | U7C A14C G51A | ≤ 0.5
26 | U7C G56A A65C | 0.598
27 | U7C C11U | 0.886
28 | U7C A70G | 0.879
29 | U7C A14G C22G | ≤ 0.5
30 | U7C A20C A69C | 0.615
31 | U7C C22A C31U A57C G58A A69G | ≤ 0.5
32 | U7A U32C A65G | 0.558
33 | U7C A15G G51C A57U | ≤ 0.5
34 | U7C A21U C22A | ≤ 0.5
35 | U7A U47A A65G | 0.523
36 | U7C C46G | 0.943
37 | U7C C46U | 0.884
38 | U7C C11G C24U G48A A57G C66U A70C | ≤ 0.5
39 | U7C C30G U54C C61G | ≤ 0.5
40 | U7C A69U | 0.913
41 | U7C G10A C24G C62A | ≤ 0.5
42 | U7C A15G A20U C24G U35C A36C C66U | ≤ 0.5
43 | U7C A37G A42C C49G C61U | 0.504
44 | U7C C31G G38C A43U C62G | ≤ 0.5
45 | U7C A36G A43U | 0.535
46 | U7C C27U A36C G56C G68A A70U | ≤ 0.5
47 | U7C | 1.01
48 | U7C A37C A40C A45U A57C A70U | 0.555

Row | Variant | yeast fitness
49 | U7A U32G A37U C49U | 0.642
50 | U7C G25A U47C U64G G68C | ≤ 0.5
51 | U7C C62A | 0.786
52 | U7C A14G G25A A43G A69C | ≤ 0.5
53 | U7A U26C A40G A43U C49A | 0.622
54 | U7C A43C | 0.88
55 | U7C A43U | 0.949
56 | U7C A43G | 0.841
57 | U7C G18C C55G | ≤ 0.5
58 | U7A U19A C29A | ≤ 0.5
59 | U7C A65U A69U | 0.801
60 | U7C G52A | 0.69
61 | U7C A42C G58A | ≤ 0.5
62 | U7A U8A G10C C27G C34G U35C C55U | ≤ 0.5
63 | U7C A21G C29A G48C | 0.555
64 | U7C C22G C24A G25C | ≤ 0.5
65 | U7A U8C A36C G51C | ≤ 0.5
66 | U7C G17A C22U | 0.651
67 | U7C C33U A65U | ≤ 0.5
68 | U7C C30U C34A | ≤ 0.5
69 | U7C C61G | 0.634
70 | U7C C61U | 0.959
71 | U7C C24U A42G U54A C55G | ≤ 0.5
72 | U7A U8A G10C C27G C34G | 0.564

Row | Variant | yeast fitness
73 | U7A U28A | 0.605
74 | U7A U28C | 0.711
75 | U7C C49A G67A | ≤ 0.5
76 | U7C C11G U32G C61U | 0.59
77 | U7C C46U A69U | 0.842
78 | U7A U16A | 0.743
79 | U7C G9C | 0.729
80 | U7C A21G C49U | 0.722
81 | U7C A37G | 0.666
82 | U7C A37C | 0.862
83 | U7C C55U | 0.847
84 | U7C C29G G44C C60U | ≤ 0.5
85 | U7A G58C | 0.918
86 | U7C C30U G44A G56A | 0.522
87 | U7C G39C U47A G58A G63A | ≤ 0.5
88 | U7A G50C U53C C55U | ≤ 0.5
89 | U7C C22U C49U C55A | ≤ 0.5
90 | U7C A15C G25A G38A A45G G52A C61G | ≤ 0.5
91 | U7A U54A U59C U64C | ≤ 0.5
92 | U7C C31U A70U | 0.658
93 | U7A U8C G23A G56C C66G | 0.677
94 | U7C G41A A42C G50C C62G | ≤ 0.5
95 | U7C C24G A45G | ≤ 0.5
96 | U7C C30U C34A G52C | ≤ 0.5

Row | Variant | yeast fitness
97 | U7A G68C | 0.811
98 | U7A U16C G17A C29U C31A U35C C66G G67U | ≤ 0.5
99 | U7C A15C G38A A45G G52A C61G C66U | ≤ 0.5
100 | U7C G9A G23C A45C | ≤ 0.5
101 | U7A G39C C46G C49U C62U | ≤ 0.5
102 | U7C G50C A70G | ≤ 0.5
103 | U7C A14G G17A A69U A70U | 0.594
104 | U7C G48C A70C | 0.6
105 | U7C C33U G63A | 0.54
106 | U7C A15G C61G C66U A69U | ≤ 0.5
107 | U7C C27A C66A | ≤ 0.5
108 | U7C G12C A20C | 0.632
109 | U7C A15C A40G A57G | 0.649
110 | U7A U8G G51A A69C | ≤ 0.5
111 | U7C C30G A40C A42G | 0.534
112 | U7A G39C A45G | ≤ 0.5
113 | U7C A43C A57G U59C A70G | ≤ 0.5
114 | U7A G67A | 0.781
115 | U7A G67C | 0.669
116 | U7C C27A A69U | ≤ 0.5
117 | U7C C31G U32C G48C G50A A65U | ≤ 0.5
118 | U7A U28A C61U U64A | ≤ 0.5
119 | U7C G12A A45C C61G A65C | ≤ 0.5
120 | U7C C49A | 0.732

Row | Variant | yeast fitness
121 | U7C C49G | 0.774
122 | U7C G38C | 0.715
123 | U7C G38A | 0.881
124 | U7C C11U C22A C29G C33U | ≤ 0.5
125 | U7A U19A A20C A40G A69U | 0.503
126 | U7C G10A C34A G63A | 0.555
127 | U7A U16C C29U C31A C66G G67U | ≤ 0.5
128 | U7C G12C | 0.914
129 | U7C A20G U32G | ≤ 0.5
130 | U7C C31G | 0.81
131 | U7C C31U | 0.954
132 | U7C C11A C30G | ≤ 0.5
133 | U7C C29U C31A C66G G67U | ≤ 0.5
134 | U7C G51A | 0.856
135 | U7C G51C | 0.6
136 | U7C A14C | 0.679
137 | U7C A14G | 0.86
138 | U7C G41A A42C | 0.543
139 | U7C A15U G39A | 0.623
140 | U7C G10A C24G | ≤ 0.5
141 | U7C C11G C24U G48A C66U | ≤ 0.5
142 | U7A U19A C27A C30U G41C A43U C49A | ≤ 0.5
143 | U7C C27U A45C | 0.609
144 | U7C G10A C29U C30G C34A | ≤ 0.5

Row | Variant | yeast fitness
145 | U7C C22U C29G | ≤ 0.5
146 | U7A U8C G9A U32G A42U | 0.561
147 | U7C C27U A45U G48A C66U | ≤ 0.5
148 | U7C C31U A43G U59A | 0.505
149 | U7C G25A U59C A69C | ≤ 0.5
150 | U7A U16A C29U C60U C66G G68A | ≤ 0.5
151 | U7A U53C | 0.604
152 | U7C G10A G41C U64G A65C | ≤ 0.5
153 | U7C A57U U64C G67C | 0.501
154 | U7A U19G G58A A69C | 0.527
155 | U7C A40U A42U U54A U64G | ≤ 0.5
156 | U7A U8A G10C C27G C34G C55U | 0.527
157 | U7C C24U C31A A42G U54A C55G | ≤ 0.5
158 | U7C A36C A57U C61A C66G | 0.537
159 | U7C A36C A57U C61A C66A | ≤ 0.5
160 | U7A G51C G56C C61A | ≤ 0.5
161 | U7C C30A U54A A57C | ≤ 0.5
162 | U7A U19G C60G | ≤ 0.5
163 | U7A G44C C49U C61A C62U C66U | ≤ 0.5
164 | U7C A14U G25C G39U C62G A65U | ≤ 0.5
165 | U7C G12A G41A A42C G50C A70G | 0.53
166 | U7C C11G G18A G44U A65C | ≤ 0.5
167 | U7C A36U G50C C60A G63A | ≤ 0.5
